Assay results collected from several papers.
Lines come from different studies, so protocols differ.
Target: Tyrosine-protein kinase Fgr (FGR, Homo sapiens, UniProt P09769)

| Compound | read-out | action | method | concentration | endpoint | value |
| --- | --- | --- | --- | --- | --- | --- |
| Cc1cc(NC(=O)c2cccc3cc(-c4cccc5[nH]nc(N)c45)ccc23)ccc1F | enzyme activity | inhibitor |  | 0.1 µM | activity vs control | 110% |
| CNC(=O)c1ccc(Nc2ncc(C(F)(F)F)c(NCc3nccnc3N(C)S(C)(=O)=O)n2)cc1 | cell-free assay |  | competition with immobilised ligand | 0.1 µM | remaining binding | 81% |
| CC1(C)NC(=O)c2[nH]c3c(Cl)c(Cl)ccc3c2C1C#N (stereo not shown) | thermal stability |  | DSF | 10 µM | ΔTm | 0.2 °C |
| O=S(=O)(NC1CCC(c2cc(F)ccc2F)(S(=O)(=O)c2ccc(Cl)cc2)CC1)C(F)(F)F (stereo not shown) | cell-free assay |  | competition with immobilised ligand | 1 µM | remaining binding | 99% |
| CCCOc1ccc(OC)c(F)c1C(=O)c1ccc(C(=O)N[C@@H]2CNC[C@H]2NC(=O)c2ccc3[nH]ncc3c2)cc1 | enzyme activity | inhibitor |  | 10 µM | remaining activity | 65% |
| CCN(CC)CCNC(=O)c1c(C)[nH]c(/C=C2\C(=O)Nc3ccc(F)cc32)c1C | enzyme activity | inhibitor |  | 10 µM | inhibition | 97% |
| O=C1NC(=O)c2cc(Nc3ccc(F)cc3)c(Nc3ccc(F)cc3)cc21 | cell-free assay |  |  | 0.5 µM | remaining signal | 96.3% |
| Cn1c2c(Cl)c(Cl)ccc2c2cn[nH]c(=O)c21 | thermal stability |  | DSF | 10 µM | ΔTm | -0.1 °C |
| Nc1ncnc2occ(-c3ccc(NC(=O)Nc4cc(C(F)(F)F)ccc4F)cc3)c12 | cell-free assay | inhibitor |  | 20 µM | remaining signal | 5.2% |
| O=C(Nc1cccnn1)N1CC(C/C=C/c2cncc(Oc3ccc(C(F)(F)F)cn3)n2)C1 | cell-free assay |  | competition with immobilised ligand | 1 µM | remaining binding | 100% |
| CC(C)(C)c1nc(-c2cccc(NS(=O)(=O)c3c(F)cccc3F)c2F)c(-c2ccnc(N)n2)s1 | enzyme activity | inhibitor | radiometric | 1 µM | remaining activity | 60% |
| Cc1cnc(NC2CCOCC2)nc1-n1cnc(C(=O)NC(CN)c2cc(F)cc(Cl)c2)c1 (stereo not shown) | enzyme activity | inhibitor | radiometric | 1 µM | remaining activity | 97% |
| FC(F)(F)c1ccc2c(c1)nc(-c1cccnc1)n2C1CC1 | cell-free assay |  | competition with immobilised ligand | 1 µM | remaining binding | 100% |
| O=C(Nc1cnn(-c2csc(C(=O)NC3COC3)c2)c1)Nc1ccccc1Cl | enzyme activity | inhibitor |  | 5 µM | remaining activity | 90% |
| O=C1CCc2cc(Nc3cc(OC4CCOCC4)c([N+](=O)[O-])cc3Cl)ccc2N1 | cell-free assay |  | competition with immobilised ligand | 1 µM | remaining binding | 100% |
| CN(c1nccc(-c2cnn3ncccc23)n1)C1CC1 | cell-free assay |  |  | 1 µM | remaining signal | 100% |
| O=C(Nc1cnn(-c2csc(C(=O)NC3COC3)c2)c1)Nc1c(F)cccc1Cl | enzyme activity | inhibitor |  | 5 µM | remaining activity | 95.5% |
| Cn1c2c(Cl)c(Cl)ccc2c2cc(N)[nH]c(=O)c21 | thermal stability |  | DSF | 10 µM | ΔTm | 0 °C |
| CN(C)C(=O)Cn1cc(-c2nc(C3(c4ccc(-c5cnc(N)nc5)cc4)CC3)no2)cn1 | cell-free assay |  | competition with immobilised ligand | 1 µM | remaining binding | 100% |
| CC/C(=N\NC(=O)NCc1cccc(O)c1)c1ccc(O)c(C)c1O | enzyme activity | inhibitor |  | 0.1 µM | inhibition | 1.1% |
| Cc1ccc(C(=O)Nc2ccc(CN3CCN(C)CC3)c(C(F)(F)F)c2)cc1C#Cc1cnc2cccnn12 | enzyme activity |  |  | 23.5 nM | remaining activity | 10% |
| O=C(N1CCS(=O)(=O)CC1)N1C[C@H](c2ccc(OC(F)(F)F)cc2)C[C@H](c2nc(C3CC3)no2)C1 | cell-free assay |  | competition with immobilised ligand | 1 µM | remaining binding | 100% |
| CCN1CCC2(CC1)NC(=O)c1c(c3ccc(Cl)c(Cl)c3n1C)C2C#N (racemic) | thermal stability |  | DSF | 10 µM | ΔTm | -0.1 °C |
| CC(C)CC(=O)N1CCc2nc(-c3ccc(Br)cc3)nc(N(C)Cc3ccccc3)c2C1 | cell-free assay |  | competition with immobilised ligand | 0.1 µM | remaining binding | 99% |
| CNC(=O)c1cc(Oc2ccc(NC(=O)Nc3ccc(Cl)c(C(F)(F)F)c3)cc2)ccn1 | enzyme activity | inhibitor |  | 0.3 µM | inhibition | 10% |
| Cn1c2c(c3ccc(Cl)c(Cl)c31)C(C#N)C1(CCNCC1)NC2=O (racemic) | thermal stability |  | DSF | 10 µM | ΔTm | 0.1 °C |
| Cc1ccc(NC(=O)c2ccc(CN3CCN(C)CC3)cc2)cc1Nc1nc(-c2cccnc2)cs1 | cell-free assay |  |  | 0.5 µM | remaining signal | 43.6% |
| COc1cc2ncnc(Nc3ccc(Oc4ccccc4)cc3C)c2cc1OC | enzyme activity | inhibitor |  | 1 µM | inhibition | 98% |
